Assays:
[1] = system: Trypanosoma brucei brucei; assay: Antitrypanosomal activity against bloodstream form Trypanosoma brucei brucei AnTat 1.9 trypomastigotes assessed as reduction in parasite viability incubated for 69 hrs by Alamar Blue dye based assay; format: functional, organism-based; conditions: AnTat 1.9, 69 h
Summary of the method: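 BSF parasites were cultured in MEM/Baltz medium with 20% heat-inactivated horse serum, mercaptoethanol, L-cysteine and bathocuproine, at 37 °C and 5% CO₂. Cells were seeded at 2000 parasites/100 µL with compound from DMSO, in duplicate, for 69 h. Alamar Blue was added for 5 h and fluorescence read (ex 530/em 590 nm). EC50 came from non-linear regression over three independent experiments.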

[2] = Selectivity index, ratio of CC50 for human HepG2 cells to EC50 for antileishmanial activity against Leishmania donovani MHOM/IN/00/DEVI promastigotes; format: toxicity; conditions: read-out: Ratio CC50/EC50
Leishmania donovani = assay: Antileishmanial activity against Leishmania donovani MHOM/IN/00/DEVI promastigotes assessed as inhibition of parasitic metabolic activity measured after 72 hrs by MTT assay; format: functional, organism-based
Summary of the method: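 Log-phase promastigotes at 10⁶/mL were grown in Schneider's medium with 20% FCS at 27 °C. Compound was added from DMSO stock (final <0.5% v/v), in duplicate, for 72 h. Metabolic activity was read by MTT (4 h, 27 °C) and absorbance at 570 nm. EC50 came from non-linear dose-response regression, as the mean of ≥3 independent experiments.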

[3] = Cytotoxicity against human HepG2 cells assessed as reduction in cell viability after 72 hrs by MTT assay; format: cell-based
Summary of the method: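 MTT was applied at 0.5 mg/mL for 2 h, formazan was dissolved in DMSO, and absorbance read at 570 nm with a 630 nm reference. Doxorubicin was the positive control. CC50 was taken from the dose-response curve, as the mean of three experiments.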

Leishmania infantum = assay: Antileishmanial activity against Leishmania infantum MHOM/MA/67/ITMAP-263 axenic amastigotes assessed as inhibition of parasitic metabolic activity incubated for 48 hrs by steady Glow reagent based luminescence assay; format: functional, organism-based; conditions: MHOM/MA/67/ITMAP-263, 48 h
Summary of the method: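 Luciferase-expressing promastigotes were acidified (pH 5.4, 24 h, 24 °C) and then held 24 h at 37 °C to give axenic amastigotes. These were used at 2×10⁶/mL with compound (DMSO <0.5%), in duplicate, for 48 h at 37 °C. Luciferase luminescence was read. EC50 came from non-linear regression, as the mean of three independent experiments.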

[4] = Selectivity index, ratio of CC50 for human HepG2 cells to EC50 for Trypanosoma brucei brucei trypomastigotes AnTat 1.9; format: toxicity; conditions: read-out: Ratio CC50/EC50
Albumin = Albumin (Homo sapiens, UniProt P02768); assay: Binding affinity to human albumin incubated for 4 hrs by LC-MS analysis; format: ADME; conditions: read-out: PB (converted)
[5] = Electrochemical behavior of the compound assessed as redox potential corrected toward normal hydrogen electrode by cyclic voltammetry
[6] = Microsomal stability in CD-1 mouse liver microsomes assessed as half life in presence of NADP measured up to 40 mins by LC-MS analysis; format: ADME, Microsome
Summary of the method: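 Compound was incubated in duplicate with female CD-1 mouse microsomes at 37 °C in 50 mM phosphate, pH 7.4. An NADP-regenerating system was present (MgCl₂ 5 mM, NADP 1 mM, G6PDH 0.4 U/mL, G6P 5 mM).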

[7] = Selectivity index, ratio of CC50 for human HepG2 cells to EC50 for antileishmanial activity against Leishmania infantum MHOM/MA/67/ITMAP-263 axenic amastigotes; format: toxicity; conditions: read-out: Ratio CC50/EC50
[8] = Aqueous solubility of compound; format: physicochemical; conditions: buffer

Sequence of Albumin (P02768 whole entry): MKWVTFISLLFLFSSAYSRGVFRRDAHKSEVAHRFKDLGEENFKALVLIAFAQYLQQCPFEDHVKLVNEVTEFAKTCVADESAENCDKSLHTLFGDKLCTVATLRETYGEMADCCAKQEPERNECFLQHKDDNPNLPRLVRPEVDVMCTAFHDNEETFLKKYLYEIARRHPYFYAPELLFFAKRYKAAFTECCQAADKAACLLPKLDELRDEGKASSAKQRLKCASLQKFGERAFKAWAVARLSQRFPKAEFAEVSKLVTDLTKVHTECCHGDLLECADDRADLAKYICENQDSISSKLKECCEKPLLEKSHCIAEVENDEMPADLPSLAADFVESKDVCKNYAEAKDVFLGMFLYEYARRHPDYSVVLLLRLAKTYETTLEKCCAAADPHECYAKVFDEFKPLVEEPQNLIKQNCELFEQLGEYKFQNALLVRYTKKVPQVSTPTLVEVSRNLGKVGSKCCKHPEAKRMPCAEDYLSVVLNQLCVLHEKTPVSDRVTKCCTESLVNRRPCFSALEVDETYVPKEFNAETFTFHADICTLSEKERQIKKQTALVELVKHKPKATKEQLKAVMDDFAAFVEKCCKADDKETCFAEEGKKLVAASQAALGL

SMILES | EC50 [1] | selectivity ratio [2] | EC50 (Leishmania donovani) | CC50 at 72 h [3] | EC50 (Leishmania infantum) | selectivity ratio [4] | fraction unbound at 4 h (Albumin) | Activity [5] | half-life [6] | selectivity ratio [7] | solubility [8]
O=[N+]([O-])c1c(CS(=O)(=O)C2CCCCC2)nc2c(Br)cc(Cl)cn12 | 0.5 µM | > 17.3 | 0.9 µM | > 15.6 µM | > 100 µM | > 31.2 | – | – | – | – | –
O=[N+]([O-])c1c(CS(=O)(=O)c2ccccc2)nc2c(Br)cc(Cl)cn12 | – | – | – | – | – | – | 0.035 | -0.65 V | 12 min | – | –
CC1CS(=O)(=O)CCN1/N=C/c1ccc([N+](=O)[O-])o1 (centres undefined) [NIFURTIMOX] | – | – | – | – | – | – | – | -0.61 V | – | – | –
O=[N+]([O-])c1c(CSc2ccccc2)nc2c(Sc3ccc(Cl)cc3)cc(Cl)cn12 | > 50 µM | > 2.1 | 7.4 µM | > 15.6 µM | – | – | – | -0.72 V | – | – | –
O=[N+]([O-])c1c(CS(=O)(=O)c2ccccc2)nc2c(Sc3ccc(Cl)cc3)cc(C(F)(F)F)cn12 | 0.17 µM | > 4.1 | 1.9 µM | > 7.8 µM | – | > 45.9 | – | -0.58 V | – | – | –
O=[N+]([O-])c1c(CO)nc2c(Sc3ccc(Cl)cc3)cc(Cl)cn12 | > 50 µM | > 3.9 | 4 µM | > 15.6 µM | 7.9 µM | – | – | – | – | > 2 | –
CSc1ccc(OCc2ncc([N+](=O)[O-])n2C)cc1 [FEXINIDAZOLE] | – | – | – | – | – | – | – | -0.83 V | – | – | –
O=[N+]([O-])c1c(CS(=O)(=O)c2ccccc2)nc2c([Se]c3ccc(Cl)cc3)cc(Cl)cn12 | 0.3 µM | > 11.1 | 0.7 µM | > 7.8 µM | 0.9 µM | > 26 | – | – | – | > 8.7 | Insoluble
COc1ccc(Nc2cc(Cl)cn3c([N+](=O)[O-])c(CS(=O)(=O)c4ccccc4)nc23)cc1 | – | – | – | > 3.9 µM | – | – | – | – | – | – | Insoluble
O=[N+]([O-])c1cnc2c(Br)cc(Cl)cn12 | 0.4 µM | 1.7 | 9.3 µM | 16.2 µM | 15.9 µM | 40.5 | – | – | – | 1 | –
Cc1cc(Sc2ccc(Cl)cc2)c2nc(CS(=O)(=O)c3ccccc3)c([N+](=O)[O-])n2c1 | 1.8 µM | > 24 | 2.6 µM | > 62.5 µM | 5 µM | > 34.7 | – | -0.76 V | – | 12.5 | –
CSCc1nc2c(Br)cc(Cl)cn2c1[N+](=O)[O-] | 2.2 µM | – | – | > 15.6 µM | – | > 7.1 | – | – | – | – | Insoluble
O=[N+]([O-])c1c(CS(=O)(=O)c2ccccc2)nc2c(Br)cc(C(F)(F)F)cn12 | 4 µM | > 2.5 | 6.2 µM | > 15.6 µM | > 3.1 µM | > 3.9 | – | -0.6 V | – | – | –
C[C@@H]1[C@H](O)[C@@H](C)/C=C/C=C/C=C/C=C/C=C/C=C/C=C/[C@H](O[C@@H]2O[C@H](C)[C@@H](O)[C@H](N)[C@@H]2O)C[C@@H]2O[C@](O)(C[C@@H](O)C[C@@H](O)[C@H](O)CC[C@@H](O)C[C@@H](O)CC(=O)O[C@H]1C)C[C@H](O)[C@H]2C(=O)O [AMPHOTERICIN B] | – | – | – | – | 0.06 µM | – | – | – | – | – | –
O=[N+]([O-])c1c(CSc2ccccc2)nc2c(Br)cc(Cl)cn12 | > 50 µM | – | > 12.5 µM | > 31.2 µM | 17.8 µM | – | – | -0.7 V | – | > 1.8 | –
O=[N+]([O-])c1cnc2c(Sc3ccc(Cl)cc3)cc(Cl)cn12 | 0.085 µM | > 3.1 | 2.5 µM | > 7.8 µM | – | > 92.8 | – | -0.74 V | – | – | Insoluble
O=[N+]([O-])c1c(CS(=O)(=O)c2ccccc2)nc2c(Nc3ccc(Cl)cc3)cc(Cl)cn12 | – | – | – | > 3.9 µM | – | – | – | – | – | – | Insoluble
Cc1cc(Br)c2nc(CS(=O)(=O)c3ccccc3)c([N+](=O)[O-])n2c1 | 1.2 µM | > 5.6 | 5.6 µM | > 31.2 µM | > 3.1 µM | > 26 | – | -0.76 V | – | – | –
CS(=O)(=O)Cc1nc2c(Br)cc(Cl)cn2c1N | 7.2 µM | – | > 12.5 µM | > 125 µM | > 100 µM | – | – | – | – | – | –
Cc1nc2c(Br)cc(Cl)cn2c1[N+](=O)[O-] | > 50 µM | – | > 12.5 µM | > 125 µM | 32.1 µM | – | – | – | – | > 3.9 | –
C[S+]([O-])Cc1nc2c(Br)cc(Cl)cn2c1[N+](=O)[O-] (centres undefined) | 0.02 µM | – | – | 51.4 µM | – | 2570 | – | – | – | – | –
O=[N+]([O-])c1c(CS(=O)(=O)c2ccccc2)nc2c(Nc3ccccc3)cc(Cl)cn12 | – | – | – | > 3.9 µM | – | – | – | -0.69 V | – | – | Insoluble
Cc1nc2c(Sc3ccc(Cl)cc3)cc(Cl)cn2c1[N+](=O)[O-] | – | – | > 12.5 µM | > 7.8 µM | – | – | – | -0.79 V | – | – | –
O=[N+]([O-])c1c(CS(=O)(=O)c2cccnc2)nc2c(Br)cc(Cl)cn12 | 0.025 µM | > 78 | 0.8 µM | > 62.5 µM | 77.8 µM | > 2500 | 0.13 | – | 27 min | > 0.8 | Soluble
CS(=O)(=O)Cc1nc2c(Sc3ccc(Cl)cc3)cc(Cl)cn2c1[N+](=O)[O-] | 0.067 µM | > 26 | 1.2 µM | > 31.2 µM | 10.3 µM | > 466 | 0.011 | – | 12 min | > 3 | –
O=[N+]([O-])c1c(CO)nc2c(Br)cc(Cl)cn12 | > 50 µM | – | > 12.5 µM | > 125 µM | 46.3 µM | – | – | – | – | > 5.4 | –

— ChEMBL document CHEMBL4765423, “Antikinetoplastid SAR study in 3-nitroimidazopyridine series: Identification of a novel non-genotoxic and potent anti-T. b. brucei hit-compound with improved pharmacokinetic properties” (Eur J Med Chem, 2020)
